Measured values: ChEMBL document CHEMBL4184236, “Design, synthesis and biological evaluation of matrine derivatives as potential anticancer agents” (Bioorg Med Chem Lett, 2018)
Blank lines part the entries; values can stand above or below the compound they belong to.

Legend:
[1] = test system: CNE-2; assay: Induction of apoptosis in human CNE2 cells assessed as viable cells level at 20 uM incubated for 24 hrs by Annexin V-FITC/PI dual staining based flow cytometry (reference value: 91.6%); format: functional
Procedure, shortened: (§1)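 CNE2 and SMMC-7721 cells were treated for 24 h at 0, 5, 10 or 30 µM, or at 0, 10, 20 or 50 µM depending on compound. Cells were stained with Annexin V-FITC/propidium iodide and quantified by flow cytometry. Apoptotic cells were counted as AV+/PI− (lower right) plus AV+/PI+ (upper right) quadrants.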

[2] = test system: A549; assay: Anticancer activity against human A549 cells assessed as reduction in cell viability incubated for 48 hrs MTT assay; format: functional, cell-based; settings: A549, 48 h
Procedure, shortened: (§2)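 MTT assay on human hepatocarcinoma SMMC-7721, lung carcinoma A549 and nasopharyngeal carcinoma CNE2 cells, with matrine as comparator and cisplatin as positive control. IC50 is the concentration that lowers optical density of treated cells by 50% versus untreated cells, given as the mean ± SD of three experiments.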

[3] = test system: CNE-2; assay: Induction of apoptosis in human CNE2 cells assessed as late apoptotic cells level at 20 uM incubated for 24 hrs by Annexin V-FITC/PI dual staining based flow cytometry (reference value: 1.37%); format: functional; procedure, shortened: as §1
[4] = test system: SMMC-7721; assay: Induction of apoptosis in human SMMC7721 cells assessed as late apoptotic cells level at 50 uM incubated for 24 hrs by Annexin V-FITC/PI dual staining based flow cytometry (reference value: 1.6%); format: functional; procedure, shortened: as §1
[5] = test system: SMMC-7721; assay: Induction of apoptosis in human SMMC7721 cells assessed as viable cells level at 20 uM incubated for 24 hrs by Annexin V-FITC/PI dual staining based flow cytometry (reference value: 96.2%); format: functional; procedure, shortened: as §1
[6] = test system: SMMC-7721; assay: Induction of apoptosis in human SMMC7721 cells assessed as early apoptotic cells level at 20 uM incubated for 24 hrs by Annexin V-FITC/PI dual staining based flow cytometry (reference value: 1%); format: functional; procedure, shortened: as §1
[7] = test system: SMMC-7721; assay: Induction of apoptosis in human SMMC7721 cells assessed as viable cells level at 10 uM incubated for 24 hrs by Annexin V-FITC/PI dual staining based flow cytometry (reference value: 96.2%); format: functional; procedure, shortened: as §1
[8] = test system: SMMC-7721; assay: Anticancer activity against human SMMC7721 cells assessed as reduction in cell viability incubated for 48 hrs MTT assay; format: functional, cell-based; settings: SMMC-7721, 48 h; procedure, shortened: as §2
[9] = test system: CNE-2; assay: Induction of apoptosis in human CNE2 cells assessed as necrotic cells level at 20 uM incubated for 24 hrs by Annexin V-FITC/PI dual staining based flow cytometry (reference value: 3.43%); format: functional; procedure, shortened: as §1
[10] = test system: SMMC-7721; assay: Induction of apoptosis in human SMMC7721 cells incubated for 24 hrs by Annexin V-FITC/PI dual staining based flow cytometry; format: functional, cell-based; procedure, shortened: as §1
[11] = test system: CNE-2; assay: Induction of apoptosis in human CNE2 cells assessed as late apoptotic cells level at 50 uM incubated for 24 hrs by Annexin V-FITC/PI dual staining based flow cytometry (reference value: 1.37%); format: functional; procedure, shortened: as §1
[12] = test system: CNE-2; assay: Anticancer activity against human CNE2 cells assessed as reduction in cell viability incubated for 48 hrs MTT assay; format: functional, cell-based; settings: CNE-2, 48 h; procedure, shortened: as §2
[13] = test system: SMMC-7721; assay: Induction of apoptosis in human SMMC7721 cells assessed as viable cells level at 50 uM incubated for 24 hrs by Annexin V-FITC/PI dual staining based flow cytometry (reference value: 96.2%); format: functional; procedure, shortened: as §1
[14] = test system: SMMC-7721; assay: Induction of apoptosis in human SMMC7721 cells assessed as necrotic cells level at 50 uM incubated for 24 hrs by Annexin V-FITC/PI dual staining based flow cytometry (reference value: 1.18%); format: functional; procedure, shortened: as §1
[15] = test system: SMMC-7721; assay: Induction of apoptosis in human SMMC7721 cells assessed as necrotic cells level at 10 uM incubated for 24 hrs by Annexin V-FITC/PI dual staining based flow cytometry (reference value: 1.18%); format: functional; procedure, shortened: as §1
[16] = test system: SMMC-7721; assay: Induction of apoptosis in human SMMC7721 cells assessed as late apoptotic cells level at 10 uM incubated for 24 hrs by Annexin V-FITC/PI dual staining based flow cytometry (reference value: 1.6%); format: functional; procedure, shortened: as §1
[17] = test system: CNE-2; assay: Induction of apoptosis in human CNE2 cells assessed as early apoptotic cells level at 20 uM incubated for 24 hrs by Annexin V-FITC/PI dual staining based flow cytometry (reference value: 3.56%); format: functional; procedure, shortened: as §1
[18] = test system: SMMC-7721; assay: Induction of apoptosis in human SMMC7721 cells assessed as late apoptotic cells level at 20 uM incubated for 24 hrs by Annexin V-FITC/PI dual staining based flow cytometry (reference value: 1.6%); format: functional; procedure, shortened: as §1
[19] = test system: CNE-2; assay: Induction of apoptosis in human CNE2 cells incubated for 24 hrs by Annexin V-FITC/PI dual staining based flow cytometry; format: functional, cell-based; procedure, shortened: as §1
[20] = test system: CNE-2; assay: Induction of apoptosis in human CNE2 cells assessed as early apoptotic cells level at 50 uM incubated for 24 hrs by Annexin V-FITC/PI dual staining based flow cytometry (reference value: 3.56%); format: functional; procedure, shortened: as §1
[21] = test system: SMMC-7721; assay: Induction of apoptosis in human SMMC7721 cells assessed as early apoptotic cells level at 50 uM incubated for 24 hrs by Annexin V-FITC/PI dual staining based flow cytometry (reference value: 1%); format: functional; procedure, shortened: as §1
[22] = test system: CNE-2; assay: Induction of apoptosis in human CNE2 cells assessed as viable cells level at 50 uM incubated for 24 hrs by Annexin V-FITC/PI dual staining based flow cytometry (reference value: 91.6%); format: functional; procedure, shortened: as §1
[23] = test system: SMMC-7721; assay: Induction of apoptosis in human SMMC7721 cells assessed as early apoptotic cells level at 10 uM incubated for 24 hrs by Annexin V-FITC/PI dual staining based flow cytometry (reference value: 1%); format: functional; procedure, shortened: as §1
[24] = test system: SMMC-7721; assay: Induction of apoptosis in human SMMC7721 cells assessed as necrotic cells level at 20 uM incubated for 24 hrs by Annexin V-FITC/PI dual staining based flow cytometry (reference value: 1.18%); format: functional; procedure, shortened: as §1
[25] = test system: CNE-2; assay: Induction of apoptosis in human CNE2 cells assessed as necrotic cells level at 50 uM incubated for 24 hrs by Annexin V-FITC/PI dual staining based flow cytometry (reference value: 3.43%); format: functional; procedure, shortened: as §1

SMILES: COc1ccc2c(c1)c(/C=C1\CC[C@@H]3[C@H]4CCCN5CCC[C@@H](CN3C1=O)[C@@H]45)cn2Cc1cccc(Cl)c1
Activity [1]: 58.7% | IC50 [2]: 4.96 µM | Activity [3]: 8.7% | Activity [4]: 79.5% | Activity [5]: 38.6% | Activity [6]: 40.6% | Activity [7]: 60.3% | IC50 [8]: 3.95 µM | Activity [9]: 2.7% | Activity [10]: Dose-dependent effect | Activity [11]: 28.3% | IC50 [12]: 3.42 µM | Activity [13]: 2.15% | Activity [14]: 2.91% | Activity [15]: 0.69% | Activity [16]: 3.4% | Activity [17]: 29.9% | Activity [18]: 18.2% | Activity [19]: Dose-dependent effect | Activity [20]: 45.9% | Activity [21]: 15.5% | Activity [22]: 21.2% | Activity [23]: 35.6% | Activity [24]: 2.53% | Activity [25]: 4.62%

SMILES: O=C1/C(=C/c2cn(Cc3ccc(OC(F)(F)F)cc3)c3ccc(Br)cc23)CC[C@@H]2[C@H]3CCCN4CCC[C@@H](CN12)[C@@H]34
IC50 [2]: 9.04 µM | IC50 [8]: 11.5 µM | IC50 [12]: 6.04 µM

SMILES: Cc1ccc2c(c1)c(/C=C1\CC[C@@H]3[C@H]4CCCN5CCC[C@@H](CN3C1=O)[C@@H]45)cn2Cc1ccc2ccccc2c1
IC50 [2]: 5.04 µM | IC50 [8]: 3.26 µM | IC50 [12]: 3.53 µM

SMILES: COc1ccc2c(/C=C3\CC[C@@H]4[C@H]5CCCN6CCC[C@@H](CN4C3=O)[C@@H]56)cn(Cc3ccc4ccccc4c3)c2c1
IC50 [2]: 13.2 µM | IC50 [8]: 9.06 µM | IC50 [12]: 5.42 µM

SMILES: O=C1/C(=C/c2ccc3c(ccn3Cc3ccc4ccccc4c3)c2)CC[C@@H]2[C@H]3CCCN4CCC[C@@H](CN12)[C@@H]34
IC50 [2]: 30.2 µM | IC50 [8]: 27 µM | IC50 [12]: 14.3 µM

SMILES: O=C1/C(=C/c2cn(Cc3cccc(Cl)c3)c3cc(Cl)ccc23)CC[C@@H]2[C@H]3CCCN4CCC[C@@H](CN12)[C@@H]34
IC50 [2]: 26.3 µM | IC50 [8]: 23.7 µM | IC50 [12]: 23.7 µM

SMILES: O=C1/C(=C/c2cn(Cc3cccc(Cl)c3)c3ccccc23)CC[C@@H]2[C@H]3CCCN4CCC[C@@H](CN12)[C@@H]34
IC50 [2]: 7.53 µM | IC50 [8]: 7.58 µM | IC50 [12]: 6.36 µM

Continued, in another order:

IC50 [2]: 9.84 µM | IC50 [8]: 9.12 µM
SMILES: Cc1ccc(Cn2cc(/C=C3\CC[C@@H]4[C@H]5CCCN6CCC[C@@H](CN4C3=O)[C@@H]56)c3ccccc32)cc1
IC50 [12]: 8.91 µM

IC50 [2]: > 100 µM | IC50 [8]: > 100 µM
SMILES: Cn1cccc1/C=C1\CC[C@@H]2[C@H]3CCCN4CCC[C@@H](CN2C1=O)[C@@H]34
IC50 [12]: > 100 µM

IC50 [2]: 29.9 µM | IC50 [8]: 25.8 µM
SMILES: O=C1/C(=C/c2ccc3c(ccn3Cc3cccc(Cl)c3)c2)CC[C@@H]2[C@H]3CCCN4CCC[C@@H](CN12)[C@@H]34
IC50 [12]: 14.6 µM

IC50 [2]: 22.9 µM | IC50 [8]: 17.6 µM
SMILES: O=C1/C(=C/c2cccn2Cc2ccc(Br)cc2)CC[C@@H]2[C@H]3CCCN4CCC[C@@H](CN12)[C@@H]34
IC50 [12]: 17.8 µM

IC50 [2]: 14.5 µM | IC50 [8]: 12.2 µM
SMILES: COc1ccc(Br)c(Cn2cccc2/C=C2\CC[C@@H]3[C@H]4CCCN5CCC[C@@H](CN3C2=O)[C@@H]45)c1
IC50 [12]: 11.6 µM

IC50 [2]: > 50 µM | IC50 [8]: 49.4 µM
SMILES: Cc1cc(C)cc(Cn2cccc2/C=C2\CC[C@@H]3[C@H]4CCCN5CCC[C@@H](CN3C2=O)[C@@H]45)c1
IC50 [12]: 32.1 µM
